Published values pooled from the literature.
Compare with care: the assays were run in different laboratories. Converted amounts (≈) assume the structure as drawn.
Organism: Mycobacterium tuberculosis
Read-out: microbial growth

`COc1cccc2c1C(=O)c1c(O)c3c(c(O)c1C2=O)C[C@@](O)(C(C)=O)C[C@@H]3O[C@H]1C[C@H](N)[C@H](O)[C@H](C)O1` has an MIC of 1.25 µM (resazurin; H37RV).
`Nc1sc2c(c1C(=O)NC13CC4CC(CC(C4)C1)C3)CCCC2` has an MIC of greater than 300 µM (resazurin; H37RV).
For `Cc1cc2nc(C(=O)O)cc(-c3ccccc3Cl)c2c(C)c1-c1ccncc1`, the MIC90 was 80 µM (≈ 31.1 µg/mL) (H37RV).
`CCOC(=O)c1c(NC(=O)c2c(F)c(F)c(F)c(F)c2F)sc2c1CCN(C(=O)OC(C)(C)C)C2` gave an MIC of less than 100 µM (resazurin; H37RV).
`Cc1cccc(C)c1-c1ccnc2cc(C)c(-c3ccc(CN4CCOCC4)cc3)c(C)c12` gave an MIC90 of 5 µM (≈ 2.18 µg/mL) (H37RV).
`[H]/N=C(/N)N[C@H]1[C@H](O)[C@@H](O)[C@H](O[C@@H]2O[C@@H](C)[C@](O)(C=O)[C@H]2O[C@@H]2O[C@@H](CO)[C@H](O)[C@@H](O)[C@@H]2NC)[C@@H](N/C(N)=N\[H])[C@@H]1O` has an inhibition zone of 30 mm (disc diffusion; ATCC25177; 5 µg/disc, 12 days).
With `CCOC(=O)c1c(NC(=O)c2c(F)c(F)c(F)c(F)c2F)sc2c1CCN(CC)C2` the IC50 was 0.65 µM (resazurin; H37RV).
`CC(=O)[C@]1(O)Cc2c(O)c3c(c(O)c2[C@@H](O[C@H]2C[C@H](N)[C@H](O)[C@H](C)O2)C1)C(=O)c1ccccc1C3=O` has an MIC of 80 µM (resazurin; H37RV).
`Nc1nc(-c2ccc(-c3ccccc3)cc2)nc2c1ncn2[C@@H]1O[C@H](COS(=O)(=O)NC(=O)c2ccccc2O)[C@@H](O)[C@H]1O` has an MIC99 of 25 to 50 µM (H37RV; pH 6.6).
With `Nc1sc2c(c1C(=O)O)CCN(C(=O)OCc1ccccc1)C2` the MIC was greater than 300 µM (resazurin; H37RV).
The MIC of `CO[C@H]1/C=C/O[C@@]2(C)Oc3c(C)c(O)c4c(O)c(c(/C=N/N5CCN(C)CC5)c(O)c4c3C2=O)NC(=O)/C(C)=C\C=C\[C@H](C)[C@H](O)[C@@H](C)[C@@H](O)[C@@H](C)[C@H](OC(C)=O)[C@@H]1C` is reported as 0.06 µg/mL (resazurin; ATCC27294 H37RV; 7 days).
For `CCCCOC(=O)Nc1cc2nc(C3CCCCC3)[nH]c2cc1N1CCCC1`, the MIC99 was 0.39 µg/mL (resazurin; H37RV).
`Nc1nc(-c2cccc(-c3ccccc3)c2)nc2c1ncn2[C@@H]1O[C@H](COS(=O)(=O)NC(=O)c2ccccc2O)[C@@H](O)[C@H]1O` gave an MIC99 of 25 to 50 µM (H37RV; pH 6.6).
The MIC99 of `O=C(Nc1cc2nc(C3CCCCC3)[nH]c2cc1N1CCCC1)OCc1ccccc1` is reported as 1.56 µg/mL (resazurin; H37RV).
For `Cc1cc2nc(C(=O)N(C)C)cc(-c3ccccc3Cl)c2c(C)c1-c1ccncc1`, the MIC90 was 20 µM (≈ 8.32 µg/mL) (H37RV).
